Test system: HEK-293T
Assay: Multiplex assay against HEK293T;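 as to Population Tubulin-Different-Phenotype (%): share of the cells with healthy nuclei that show this phenotype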
Format: toxicity, cell-based
Settings: human
How it was run: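 Phenotypes for tubulin, mitochondrial mass and membrane permeability are expressed as per cents of healthy-nucleus cells. Cells were stained live at seeding with Hoechst33342, BioTracker Green Microtubule Cytoskeleton Dye, MitoTracker Red and Annexin V Alexa Fluor 680, then imaged after compound addition on a CQ1 microscope at 37°C and 5% CO2. Machine-learning gating in CellPathfinder separated Hoechst high-intensity objects from normal cells, divided normal cells by nuclear state (healthy, pyknosed, fragmented) and divided pyknosed cells into mitotic or apoptotic.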

[1] = 12 h, 1 µM, compound concentration 1 uM, replicate 1
[2] = 12 h, 1 µM, compound concentration 1 uM, replicate 2
[3] = 12 h, 10 µM, compound concentration 10 uM, replicate 1
[4] = 12 h, 10 µM, compound concentration 10 uM, replicate 2
[5] = 24 h, 1 µM, compound concentration 1 uM, replicate 1
[6] = 24 h, 1 µM, compound concentration 1 uM, replicate 2
[7] = 24 h, 10 µM, compound concentration 10 uM, replicate 1
[8] = 24 h, 10 µM, compound concentration 10 uM, replicate 2
[9] = 48 h, 1 µM, compound concentration 1 uM, replicate 1
[10] = 48 h, 1 µM, compound concentration 1 uM, replicate 2
[11] = 48 h, 10 µM, compound concentration 10 uM, replicate 1
[12] = 48 h, 10 µM, compound concentration 10 uM, replicate 2

Structure (SMILES): CCOc1cc(C(=O)N2CCC(N3CCN(C)CC3)CC2)ccc1Nc1ncc2c(n1)N(C1CCCC1)c1ccccc1C(=O)N2C
- Population Apoptotic (%) [1]: 61%
- Population Fragmented Nuclei (%) [1]: 16%
- Population Hoechst High Intensity Objects (%) [1]: 18%
- Population Membrane Permeable-Phenotype (%) [1]: 5%
- Population Mitochondria Different-Phenotype (%) [1]: 93%
- Population Mitotic Cells (%) [1]: 38%
- Population Normal (%) [1]: 81%
- Population Pyknosed Nuclei (%) [1]: 57%
- Population Tubulin-Different-Phenotype (%) [1]: 81%
- Total Cell Count [1]: 371
- Population Apoptotic (%) [2]: 60%
- Population Fragmented Nuclei (%) [2]: 4%
- Population Healthy Nuclei (%) [2]: 25%
- Population Hoechst High Intensity Objects (%) [2]: 5%
- Population Membrane Permeable-Phenotype (%) [2]: 9%
- Population Mitochondria Different-Phenotype (%) [2]: 88%
- Population Mitotic Cells (%) [2]: 39%
- Population Normal (%) [2]: 94%
- Population Pyknosed Nuclei (%) [2]: 70%
- Population Tubulin-Different-Phenotype (%) [2]: 79%
- Total Cell Count [2]: 178
- Population Apoptotic (%) [3]: 83%
- Population Fragmented Nuclei (%) [3]: 8%
- Population Healthy Nuclei (%) [3]: 12%
- Population Hoechst High Intensity Objects (%) [3]: 15%
- Population Mitochondria Different-Phenotype (%) [3]: 95%
- Population Mitotic Cells (%) [3]: 16%
- Population Normal (%) [3]: 84%
- Population Pyknosed Nuclei (%) [3]: 79%
- Population Tubulin-Different-Phenotype (%) [3]: 60%
- Total Cell Count [3]: 215
- Population Apoptotic (%) [4]: 92%
- Population Fragmented Nuclei (%) [4]: 5%
- Population Healthy Nuclei (%) [4]: 6%
- Population Hoechst High Intensity Objects (%) [4]: 7%
- Population Membrane Permeable-Phenotype (%) [4]: 0%
- Population Mitochondria Different-Phenotype (%) [4]: 100%
- Population Mitotic Cells (%) [4]: 7%
- Population Normal (%) [4]: 92%
- Population Pyknosed Nuclei (%) [4]: 88%
- Population Tubulin-Different-Phenotype (%) [4]: 16%
- Total Cell Count [4]: 216
- Population Apoptotic (%) [5]: 63%
- Population Fragmented Nuclei (%) [5]: 19%
- Population Hoechst High Intensity Objects (%) [5]: 19%
- Population Membrane Permeable-Phenotype (%) [5]: 3%
- Population Mitochondria Different-Phenotype (%) [5]: 96%
- Population Mitotic Cells (%) [5]: 36%
- Population Normal (%) [5]: 80%
- Population Pyknosed Nuclei (%) [5]: 54%
- Population Tubulin-Different-Phenotype (%) [5]: 83%
- Total Cell Count [5]: 391
- Population Apoptotic (%) [6]: 66%
- Population Fragmented Nuclei (%) [6]: 4%
- Population Healthy Nuclei (%) [6]: 26%
- Population Hoechst High Intensity Objects (%) [6]: 3%
- Population Membrane Permeable-Phenotype (%) [6]: 5%
- Population Mitochondria Different-Phenotype (%) [6]: 92%
- Population Mitotic Cells (%) [6]: 33%
- Population Normal (%) [6]: 96%
- Population Pyknosed Nuclei (%) [6]: 69%
- Population Tubulin-Different-Phenotype (%) [6]: 75%
- Total Cell Count [6]: 204
- Population Apoptotic (%) [7]: 91%
- Population Fragmented Nuclei (%) [7]: 15%
- Population Healthy Nuclei (%) [7]: 4%
- Population Hoechst High Intensity Objects (%) [7]: 19%
- Population Membrane Permeable-Phenotype (%) [7]: 0%
- Population Mitochondria Different-Phenotype (%) [7]: 100%
- Population Mitotic Cells (%) [7]: 8%
- Population Normal (%) [7]: 80%
- Population Pyknosed Nuclei (%) [7]: 80%
- Population Tubulin-Different-Phenotype (%) [7]: 37%
- Total Cell Count [7]: 206
- Population Apoptotic (%) [8]: 93%
- Population Fragmented Nuclei (%) [8]: 6%
- Population Healthy Nuclei (%) [8]: 18%
- Population Hoechst High Intensity Objects (%) [8]: 11%
- Population Mitochondria Different-Phenotype (%) [8]: 97%
- Population Mitotic Cells (%) [8]: 6%
- Population Normal (%) [8]: 88%
- Population Pyknosed Nuclei (%) [8]: 74%
- Population Tubulin-Different-Phenotype (%) [8]: 21%
- Total Cell Count [8]: 222
- Population Apoptotic (%) [9]: 64%
- Population Fragmented Nuclei (%) [9]: 22%
- Population Healthy Nuclei (%) [9]: 31%
- Population Hoechst High Intensity Objects (%) [9]: 20%
- Population Mitochondria Different-Phenotype (%) [9]: 91%
- Population Mitotic Cells (%) [9]: 35%
- Population Normal (%) [9]: 79%
- Population Pyknosed Nuclei (%) [9]: 46%
- Population Tubulin-Different-Phenotype (%) [9]: 65%
- Total Cell Count [9]: 400
- Population Apoptotic (%) [10]: 58%
- Population Fragmented Nuclei (%) [10]: 8%
- Population Healthy Nuclei (%) [10]: 48%
- Population Hoechst High Intensity Objects (%) [10]: 5%
- Population Membrane Permeable-Phenotype (%) [10]: 0%
- Population Mitochondria Different-Phenotype (%) [10]: 72%
- Population Mitotic Cells (%) [10]: 41%
- Population Normal (%) [10]: 94%
- Population Pyknosed Nuclei (%) [10]: 43%
- Population Tubulin-Different-Phenotype (%) [10]: 63%
- Total Cell Count [10]: 239
- Population Apoptotic (%) [11]: 90%
- Population Fragmented Nuclei (%) [11]: 23%
- Population Healthy Nuclei (%) [11]: 2%
- Population Hoechst High Intensity Objects (%) [11]: 20%
- Population Membrane Permeable-Phenotype (%) [11]: 0%
- Population Mitotic Cells (%) [11]: 9%
- Population Normal (%) [11]: 79%
- Population Pyknosed Nuclei (%) [11]: 74%
- Population Tubulin-Different-Phenotype (%) [11]: 75%
- Total Cell Count [11]: 233
- Population Apoptotic (%) [12]: 98%
- Population Fragmented Nuclei (%) [12]: 13%
- Population Healthy Nuclei (%) [12]: 11%
- Population Hoechst High Intensity Objects (%) [12]: 10%
- Population Membrane Permeable-Phenotype (%) [12]: 5%
- Population Mitochondria Different-Phenotype (%) [12]: 100%
- Population Mitotic Cells (%) [12]: 1%
- Population Normal (%) [12]: 90%
- Population Pyknosed Nuclei (%) [12]: 75%
- Population Tubulin-Different-Phenotype (%) [12]: 50%
- Total Cell Count [12]: 200

— ChEMBL document CHEMBL4689842, “EUbOPEN Chemogenomics Library wave 1” (2021)
